ChEMBL document CHEMBL4396917, “Synthesis and biological evaluation of novel benzylidene-succinimide derivatives as noncytotoxic antiangiogenic inhibitors with anticolorectal cancer activity in vivo” (Eur J Med Chem, 2019)
The source made the active and inactive calls. No cut-off for these calls is given here.

What was measured:
[1] = tested on: HCT-116; experiment: Cytotoxicity against human HCT116 cells assessed as reduction in cell growth after 72 hrs by MTT assay; format: cell-based; settings: HCT-116, 72 h
[2] = tested on: SW480; experiment: Cytotoxicity against human SW480 cells assessed as reduction in cell growth after 72 hrs by MTT assay; format: cell-based; settings: SW480, 72 h
[3] = tested on: NCM460; experiment: Cytotoxicity against human NCM460 cells assessed as reduction in cell growth after 72 hrs by MTT assay; format: cell-based; settings: NCM460, 72 h
[4] = tested on: HUVEC; experiment: Antiangiogenic activity against HUVEC assessed as inhibition of cell proliferation measured […] by MTT assay; format: functional, cell-based; settings: Homo sapiens
[5] = tested on: HUVEC; experiment: Antiinvasive activity in HUVEC assessed as inhibition of VEGF-induced cell invasion at 10 uM after 6 hrs by crystal violet staining based transwell assay relative to control; format: functional; settings: Homo sapiens
Method in brief: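 Transwell: 1×10⁴ HUVECs in serum-free M200 in top chamber with vehicle or compound; bottom chamber M200 with 10% FBS; 6 h at 37°C; cells on membrane underside fixed in 4% paraformaldehyde, stained 0.1% crystal violet, imaged and counted.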

[6] = tested on: HUVEC; experiment: Antiangiogenic activity in HUVEC assessed as inhibition of VEGF-induced capillary like tube formation at 1 uM preincubated with VEGF for 20 mins followed by compound addition measured after 6 hrs by matrigel based tube formation assay relative to control; format: functional; settings: Homo sapiens
Method in brief: (§1)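 Matrigel (100 μL) set 1 h at 37°C; 2×10⁴ HUVECs in M200 with 10% FBS added per well plus 10 ng/mL VEGF; compound added after 20 min; incubated 6 h at 37°C, then capillary-like structures photographed.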

[7] = tested on: HUVEC; experiment: Antiangiogenic activity in HUVEC assessed as inhibition of VEGF-induced capillary like tube formation at 2.5 uM preincubated with VEGF for 20 mins followed by compound addition measured after 6 hrs by matrigel based tube formation assay relative to control; format: functional; settings: Homo sapiens; method in brief: as §1
[8] = tested on: Aorta; experiment: Inhibition of VEGF-induced capillary sprouting in Sprague-Dawley rat aortic ring treated for every 3 days for 7 days measured on day 7 by inverted microscopy; format: functional, tissue-based
Method in brief: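 Aortas from anesthetized Sprague-Dawley rats cut into 1-mm rings and embedded in Matrigel for 1 h at 37°C. Rings starved 1 day, then cultured in opti-MEM with 2.5% FBS and 30 ng/mL VEGF plus compound. Treatment renewed every 3 days for 7 days. Sprouting imaged on day 7 by inverted microscopy.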

[9] = tested on: HUVEC; experiment: Induction of apoptosis in VEGF-stimulated HUVEC assessed as early apoptotic cells at 1 uM after 24 hrs by Annexin V-FITC/propidium iodide staining based flow cytometric analysis (reference value: 7%); format: cell-based; settings: human
Method in brief: (§2)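 HUVECs plated at 5×10^5 per well and treated 24 h with 1, 5, 10 or 20 μM. Detached and adherent cells were pooled, washed in ice-cold PBS and resuspended in fresh medium. 1×10^5 cells were stained with annexin-V-FITC in annexin-V buffer for 20 min in the dark, then PI (50 μg/mL) was added. Read-out by flow cytometry.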

[10] = Induction of apoptosis in VEGF-stimulated HUVEC assessed as viable cells at 5 uM after 24 hrs by Annexin V-FITC/propidium iodide staining based flow cytometric analysis (reference value: 69.6%); format: cell-based; settings: human, read-out: Activity; method in brief: as §2
[11] = tested on: HUVEC; experiment: Induction of apoptosis in VEGF-stimulated HUVEC assessed as necrotic cells at 5 uM after 24 hrs by Annexin V-FITC/propidium iodide staining based flow cytometric analysis (reference value: 12.1%); format: cell-based; settings: human; method in brief: as §2
[12] = tested on: HUVEC; experiment: Induction of apoptosis in VEGF-stimulated HUVEC assessed as necrotic cells at 20 uM after 24 hrs by Annexin V-FITC/propidium iodide staining based flow cytometric analysis (reference value: 12.1%); format: cell-based; settings: human; method in brief: as §2
[13] = tested on: HT-29; experiment: Induction of apoptosis in human HT-29 cells assessed as early apoptotic cells at 5 uM after 24 hrs by Annexin V-FITC/propidium iodide staining based flow cytometric analysis (reference value: 1.9 to 5.3%); format: cell-based; settings: ht-29, 24 h
[14] = tested on: HT-29; experiment: Induction of apoptosis in human HT-29 cells assessed as necrotic cells at 5 uM after 24 hrs by Annexin V-FITC/propidium iodide staining based flow cytometric analysis (reference value: 1.3 to 3.9%); format: cell-based; settings: ht-29, 24 h
[15] = Induction of apoptosis in human HT-29 cells assessed as viable cells at 10 uM after 24 hrs by Annexin V-FITC/propidium iodide staining based flow cytometric analysis (reference value: 80.8%); format: cell-based; settings: read-out: Activity
[16] = tested on: HT-29; experiment: Induction of apoptosis in human HT-29 cells assessed as late apoptotic cells at 10 uM after 24 hrs by Annexin V-FITC/propidium iodide staining based flow cytometric analysis (reference value: 13.4%); format: cell-based; settings: ht-29, 24 h
[17] = Induction of apoptosis in human HT-29 cells assessed as viable cells at 5 uM after 72 hrs by Annexin V-FITC/propidium iodide staining based flow cytometric analysis (reference value: 81.1%); format: cell-based; settings: read-out: Activity
[18] = tested on: HT-29; experiment: Induction of apoptosis in human HT-29 cells assessed as early apoptotic cells at 5 uM after 72 hrs by Annexin V-FITC/propidium iodide staining based flow cytometric analysis (reference value: 5.3%); format: cell-based; settings: ht-29, 72 h
[19] = target: Serine/threonine-protein kinase mTOR (Homo sapiens) (UniProt P42345); experiment: Inhibition of mTOR (unknown origin) at 10 uM using myelin basic protein as substrate in presence of [gamma-33P]-ATP by scintillation counting analysis relative to control
Method in brief: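 Radiometric kinase panel run by a contract lab. Kinase (5–10 mU) in 25 mM Tris pH 7.5, 0.02 mM EGTA, 0.66 mg/mL myelin basic protein, magnesium acetate and [γ-33P]-ATP (about 500 cpm/pmol). Started with Mg-ATP mix, 40 min at room temperature, stopped with 3% phosphoric acid. Spotted on P30 filters, washed in 75 mM phosphoric acid and methanol, scintillation counted. Mean ± SD of three independent experiments.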

[20] = tested on: HT-29; experiment: Antitumor activity against human HT-29 cells xenografted in mouse assessed as large areas of late apoptotic and necrotic cells in tumor at 20 to 60 mg/kg, po administered every other day for 3 weeks and measured at 20 days post treatment by H and E staining based assay; format: functional, organism-based
[21] = tested on: HT-29; experiment: Antitumor activity against human HT-29 cells xenografted in mouse assessed as reduction in cell proliferation in tumor at 20 to 60 mg/kg, po administered every other day for 3 weeks and measured at 20 days post treatment by Ki-67 staining based assay; format: functional, organism-based
[22] = tested on: HT-29; experiment: Downregulation of MMP9 expression in human HT-29 cells after 24 hrs by immunoblot analysis; format: functional, cell-based
[23] = tested on: HT-29; experiment: Antiangiogenic activity in human HT-29 cells assessed as decrease in secreted MMP2 activity at 1 to 20 uM after 24 hrs by gelatin zymography; format: functional, cell-based
Method in brief: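 HT29 cells treated 1, 5, 10 or 20 μM for 24 h; supernatant run non-reducing on 10% SDS-PAGE with 2% gelatin; SDS removed with 2% Triton X-100, gel incubated 48 h at 37°C in Tris pH 7.5/NaCl/CaCl2 buffer, Coomassie stained; clear MMP-2 and MMP-9 bands quantified by densitometry.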

[24] = tested on: HT-29; experiment: Antiangiogenic activity against human HT-29 cells xenografted in mouse assessed as reduction in mean vessel density in tumour at 40 mg/kg, po administered for 7 days measured at 20 days post-treatment; format: functional, organism-based

Question: With `COc1ccc(NC(=O)c2cccc(/C=C3\CC(=O)N(c4ccc(C)cc4)C3=O)c2)cc1` as the molecule, how does the IC50 [1] read?
Answer: The IC50 was > 100 µM.

Question: What about the IC50 [2] of the same molecule?
Answer: Its IC50 is 93 µM.

Question: What about the IC50 [3] of the same molecule?
Answer: Its IC50 is > 100 µM.

Question: What about the inhibition [4] of the same molecule?
Answer: Its inhibition is “Dose-dependent effect”.

Question: And the IC50 ([4]; 0.5 h)?
Answer: The IC50 was 26.6 µM.

Question: And the inhibition at 10 µM [5]?
Answer: The inhibition at 10 µM was 50%.

Question: What about the inhibition at 1 µM [6] of the same molecule?
Answer: The inhibition at 1 µM was 30%.

Question: And the inhibition at 2.5 µM [7]?
Answer: The inhibition at 2.5 µM was 73%.

Question: What about the inhibition [8] of the same molecule?
Answer: Its inhibition is “Dose-dependent effect”.

Question: What about the Activity [9] of the same molecule?
Answer: Its Activity is 10.7%.

Question: What about the viability at 24 h, 5 µM [10] of the same molecule?
Answer: The viability at 24 h, 5 µM was 75.4%.

Question: And the Activity [11]?
Answer: Its Activity is 4.8%.

Question: What about the Activity [12] of the same molecule?
Answer: Its Activity is 5.6%.

Question: And the Activity [13]?
Answer: The Activity was 1.2 to 5.4%.

Question: And the Activity [14]?
Answer: Its Activity is 0.8 to 4.7%.

Question: What about the viability at 24 h, 10 µM [15] of the same molecule?
Answer: The viability at 24 h, 10 µM was 77.2%.

Question: And the Activity [16]?
Answer: The Activity was 19%.

Question: What about the viability at 72 h, 5 µM [17] of the same molecule?
Answer: Its viability at 72 h, 5 µM is 76.9%.

Question: And the Activity [18]?
Answer: Its Activity is 9.8%.

Question: What about the inhibition [19] of the same molecule?
Answer: Its inhibition is 93.8%.

Question: And the Activity [20]?
Answer: Its Activity is “Active”.

Question: What about the inhibition [21] of the same molecule?
Answer: Its inhibition is “Active”.

Question: What about the inhibition [22] of the same molecule?
Answer: The inhibition was “Dose-dependent effect”.

Question: What about the inhibition [23] of the same molecule?
Answer: Its inhibition is “Active”.

Question: And the inhibition [24]?
Answer: The inhibition was “Active”.
